Data published in ChEMBL document CHEMBL4130635, “2,4-Diaminoquinazolines as Dual Toll-like Receptor (TLR) 7/8 Modulators for the Treatment of Hepatitis B Virus” (J Med Chem, 2018).
Active and inactive are the calls of the source. The calls are words filed in the database; no cut-off is given here.

Columns and labels:
Plasma [1] = experiment: Proinflammatory activity in C57BL/6J mouse plasma assessed as CXCL-1 levels at 30 mg/kg, po by multiplex assay (reference value: 230 pg/ml); type: functional
Cynomolgus monkey [2] = experiment: Induction of IFNalpha levels in cynomolgus monkey plasma at 1 mg/kg, po after 24 hrs by ELISA; type: functional, Macaca fascicularis
In short: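 Healthy cynomolgus monkeys given single oral doses of 1, 3, 9 and 30 mg/kg, with a 2-week wash-out planned between doses. Systemic cytokine levels in plasma were sampled at 0.5, 1, 2, 4, 9 and 24 h postdose.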

D(1A) dopamine receptor = D(1A) dopamine receptor (Homo sapiens, UniProt P21728); experiment: Inhibition of dopamine D1 receptor (unknown origin)
Cynomolgus monkey [3] = experiment: Proinflammatory activity in cynomolgus monkey plasma assessed as IL-6 levels at 30 mg/kg, po after 24 hrs by Luminex assay (reference value: 80 pg/ml); type: functional, Macaca fascicularis
[4] = Metabolic stability in mouse liver microsomes assessed as compound metabolized at 1 uM after 15 mins; type: ADME, microsome; details: read-out: Drug metabolism
In short: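 Mouse (M) or human (H) liver microsomes incubated with compound at 1 μM; percent metabolized after 15 min.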

Liver [5] = experiment: Induction of IFNalpha levels in C57BL/6J mouse liver at 0.3 mg/kg, po by ELISA (reference value: 30 pg/g); type: functional
Plasma [6] = experiment: Proinflammatory activity in C57BL/6J mouse plasma assessed as IL-1beta levels at 3 mg/kg, po by multiplex assay (reference value: 60 pg/ml); type: functional
[7] = Ratio of drug level in Sprague-Dawley rat liver to plasma at 10 mg/kg, po
Liver [8] = experiment: Anti-inflammatory activity in C57BL/6J mouse liver assessed as IL-10 levels at 3 mg/kg, po by multiplex assay (reference value: 2 pg/g); type: functional
In short: (§1)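 Single oral gavage in 20% HP-β-CD to healthy C57BL/6 mice, groups of 15 at 0.3, 1, 3, 10 or 30 mg/kg. Three mice per group sacrificed at 0.5, 1, 2, 4 or 7 h. Plasma and liver cytokines by multiplex, maximum level reported, rounded to nearest multiple of 5.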

Plasma [9] = experiment: Anti-inflammatory activity in C57BL/6J mouse plasma assessed as IL-10 levels at 3 mg/kg, po by multiplex assay (reference value: 120 pg/ml); type: functional; in short: as §1
[10] = Tmax in Sprague-Dawley rat liver at 10 mg/kg, po; type: ADME, organism-based
Liver [11] = experiment: Proinflammatory activity in C57BL/6J mouse liver assessed as CXCL-1 levels at 0.3 mg/kg, po by multiplex assay (reference value: 25 pg/g); type: functional
[12] = AUC (0 to last) in cynomolgus monkey plasma at 30 mg/kg, po by LC-MS analysis; type: ADME, organism-based, Macaca fascicularis; parameters: dose 30 mg/kg, route oral, time 0 - last
In short: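 Healthy cynomolgus monkeys received single oral doses of 1, 3, 9 and 30 mg/kg, with a 2-week wash-out between doses. Systemic compound concentrations were measured by LC–MS at 0.25, 0.5, 1, 2, 4, 8 and 24 h postdose.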

Liver [13] = experiment: Anti-inflammatory activity in C57BL/6J mouse liver assessed as IL-10 levels at 30 mg/kg, po by multiplex assay (reference value: 2 pg/g); type: functional; in short: as §1
[14] = molecular target: TLR7 and TLR8 (Homo sapiens) (UniProt Q9NYK1+Q9NR97); experiment: Agonist activity at TLR7/8 in human PBMCs co-cultured with primary human hepatocytes infected with HBV genotype C for 12 days assessed as increase in MIP-1beta levels up to 5 uM measured after 42 days
Cynomolgus monkey [15] = experiment: Activation of monocytes in cynomolgus monkey plasma assessed as upregulation of IL1Ra levels at 3 mg/kg, po after 24 hrs by Luminex assay (reference value: 320 pg/ml); type: functional, Macaca fascicularis
[16] = Inhibition of CYP450 (unknown origin); type: ADME; details: human
[17] = AUC in Sprague-Dawley rat at 10 mg/kg, po; type: ADME, organism-based; details: in vivo
In short: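 Male Sprague-Dawley rats were given 10 mg/kg orally as a solution. Compound was sampled from the portal vein, the systemic circulation and the liver.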

Chain of D(1A) dopamine receptor (P21728 whole entry): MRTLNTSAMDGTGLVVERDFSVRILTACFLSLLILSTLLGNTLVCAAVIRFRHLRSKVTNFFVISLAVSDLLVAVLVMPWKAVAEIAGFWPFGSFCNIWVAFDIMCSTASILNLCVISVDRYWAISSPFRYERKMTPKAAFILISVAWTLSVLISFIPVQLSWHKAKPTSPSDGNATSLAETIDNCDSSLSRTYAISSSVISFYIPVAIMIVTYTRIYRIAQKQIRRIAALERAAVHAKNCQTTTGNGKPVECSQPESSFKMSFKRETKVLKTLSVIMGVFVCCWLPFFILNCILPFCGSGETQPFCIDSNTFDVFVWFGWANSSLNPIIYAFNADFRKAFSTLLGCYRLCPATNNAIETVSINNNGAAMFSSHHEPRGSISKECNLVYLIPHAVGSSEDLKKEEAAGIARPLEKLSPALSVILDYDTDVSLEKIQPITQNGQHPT

With `CCC[C@@H](CCO)Nc1nc(N)nc2c(F)cccc12` the Activity (Plasma [1]) was >10000 pg/mL, the Activity (Cynomolgus monkey [2]) was 3465 pg/mL and the IC50 (D(1A) dopamine receptor) was > 10 µM. It also gave an Activity (Cynomolgus monkey [3]) of 5285 pg/mL, a metabolised at 0.25 h, 1 µM [4] of 93% and an Activity (Liver [5]) of 100 pg/g. For the same molecule, the Activity (Plasma [6]) was 40 pg/mL, the Kp [7] was 16 and the Activity (Liver [8]) was 1355 pg/g. For the same molecule, the Activity (Plasma [9]) was 1115 pg/mL, the Tmax [10] was 30 min and the Activity (Liver [11]) was 7790 pg/g. The AUC(0-t) [12] was 5200 ng·h/mL, the Activity (Liver [13]) was 5185 pg/g and the Activity [14] was “Active”. The Activity (Cynomolgus monkey [15]) was 2020 pg/mL, the “inhibition (INH)” value [16] was “Not Active” and the AUC [17] was 49 ng·h/mL.
